Reference: ChEMBL document CHEMBL4257531, “The role of aryl-topology in balancing between selective and dual 5-HT7R/5-HT1A actions of 3,5-substituted hydantoins” (Medchemcomm, 2018)

Columns and labels:
[1] = target: 5-hydroxytryptamine receptor 7 (Homo sapiens, UniProt P34969); assay: Displacement of [3H]-5-carboxamidotryptamine from human 5-HT7B receptor expressed in HEK293 cell membranes after 1 hr by microbeta counting method
[2] = target: T1, 5-hydroxytryptamine receptor 1A (Homo sapiens, UniProt P08908); assay: Displacement of [3H]-8-OH-DPAT from human 5-HT1A receptor expressed in HEK293 cell membranes after 1 hr by microbeta counting method
T1 sequence (P08908 whole entry): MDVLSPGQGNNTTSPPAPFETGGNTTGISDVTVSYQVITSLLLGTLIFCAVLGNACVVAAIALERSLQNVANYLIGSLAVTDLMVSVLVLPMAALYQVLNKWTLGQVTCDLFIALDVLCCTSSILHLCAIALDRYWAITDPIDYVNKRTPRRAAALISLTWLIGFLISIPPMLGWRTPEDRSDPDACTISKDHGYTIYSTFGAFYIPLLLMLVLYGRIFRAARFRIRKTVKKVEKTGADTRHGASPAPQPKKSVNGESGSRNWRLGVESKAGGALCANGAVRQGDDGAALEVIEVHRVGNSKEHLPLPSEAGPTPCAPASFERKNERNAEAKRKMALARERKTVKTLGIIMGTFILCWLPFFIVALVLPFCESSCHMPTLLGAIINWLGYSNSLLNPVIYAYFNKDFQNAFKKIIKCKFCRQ

D(2) dopamine receptor = D(2) dopamine receptor (Homo sapiens, UniProt P14416); assay: Displacement of [3H]-raclopride from human D2L receptor expressed in HEK293 cell membranes after 1 hr by microbeta counting method
HEK293 [3] = assay: Cytotoxicity against HEK293 cells assessed as reduction in cell viability at 100 uM after 72 hrs by MTS assay; format: cell-based; conditions: human, hek293, 72 h
How it was run: (§1)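 Viability by MTS, absorbance at 490 nm, after 72 h exposure at 0.1–100 μM; doxorubicin 1 μM as positive control. HepG2 only: CCCP 10 μM as additional control. Significance versus negative control by one-way ANOVA with Bonferroni test.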

[4] = Drug metabolism in CD-1 mouse liver microsomes after 120 mins by UPLC-MS analysis; format: ADME, microsome; conditions: for metabolised at 2 h: CD-1, mouse, liver microsomes, read-out: Drug metabolism
How it was run: (§2)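 Mouse liver microsomes with NADPH regeneration system; incubation followed by UPLC-MS with ion fragmentation. Percent substrate remaining read after 120 min; t1/2 and hepatic intrinsic clearance calculated.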

HEK293 [5] = assay: Cytotoxicity against HEK293 cells assessed as reduction in cell viability at 0.1 to 10 uM after 72 hrs by MTS assay; format: cell-based; conditions: human, hek293, 72 h; how it was run: as §1
HepG2 [6] = assay: Cytotoxicity against human HepG2 cells assessed as reduction in cell viability at 0.1 to 10 uM after 72 hrs by MTS assay; format: cell-based; conditions: hepg2, 72 h; how it was run: as §1
[7] = Intrinsic clearance in CD-1 mouse liver microsomes by UPLC-MS analysis; format: ADME, microsome; conditions: read-out: CLH; how it was run: as §2
[8] = Metabolic stability in CD-1 mouse liver microsomes assessed as parent compound remaining after 120 mins by UPLC-MS analysis; format: ADME, microsome; conditions: 2 h; how it was run: as §2
HepG2 [9] = assay: Cytotoxicity against human HepG2 cells assessed as reduction in cell viability at 100 uM after 72 hrs by MTS assay; format: cell-based; conditions: hepg2, 72 h; how it was run: as §1
[10] = Half life in CD-1 mouse liver microsomes by UPLC-MS analysis; format: ADME, microsome; conditions: for t1/2: mouse, microsomes; how it was run: as §2
Homo sapiens = species on record: Homo sapiens; assay: Selectivity ratio of Ki for 5-HT1A receptor (unknown origin) to Ki for 5-HT7 receptor (unknown origin)
How it was run: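 Competition binding on membranes of HEK-293 cells stably expressing human 5-HT1A or 5-HT7b receptors. 5-HT1A used 2.5 nM [3H]-8-OH-DPAT at room temperature; 5-HT7b used 0.8 nM [3H]-5-CT at 37 °C. Both ran 1 h, with 10 μM 5-HT for nonspecific binding. Seven concentrations (10–10–10–4 M) were tested in triplicate, with filtration read-out.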

HEK293 [11] = assay: Cytotoxicity against HEK293 cells assessed as reduction in cell viability at 1 uM after 72 hrs by MTS assay; format: cell-based; conditions: human, hek293, 72 h; how it was run: as §1
HepG2 [12] = assay: Cytotoxicity against human HepG2 cells assessed as reduction in cell viability at 1 uM after 72 hrs by MTS assay; format: cell-based; conditions: hepg2, 72 h; how it was run: as §1
HEK293 [13] = assay: Cytotoxicity against HEK293 cells assessed as reduction in cell viability after 72 hrs by MTS assay; conditions: human, hek293, 72 h
HepG2 [14] = assay: Cytotoxicity against human HepG2 cells assessed as reduction in cell viability at 10 uM after 72 hrs by MTS assay; format: cell-based; conditions: hepg2, 72 h
How it was run: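 Cells exposed to test compound across 0.1–100 μM (four concentrations) for 72 h. Viability read by MTS assay, absorbance at 490 nm. Positive controls: doxorubicin 1 μM for both lines, plus CCCP 10 μM for HepG2 only. Significance versus negative control assessed by one-way ANOVA with Bonferroni's test.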

5-hydroxytryptamine receptor 7, sequence (P34969 whole entry): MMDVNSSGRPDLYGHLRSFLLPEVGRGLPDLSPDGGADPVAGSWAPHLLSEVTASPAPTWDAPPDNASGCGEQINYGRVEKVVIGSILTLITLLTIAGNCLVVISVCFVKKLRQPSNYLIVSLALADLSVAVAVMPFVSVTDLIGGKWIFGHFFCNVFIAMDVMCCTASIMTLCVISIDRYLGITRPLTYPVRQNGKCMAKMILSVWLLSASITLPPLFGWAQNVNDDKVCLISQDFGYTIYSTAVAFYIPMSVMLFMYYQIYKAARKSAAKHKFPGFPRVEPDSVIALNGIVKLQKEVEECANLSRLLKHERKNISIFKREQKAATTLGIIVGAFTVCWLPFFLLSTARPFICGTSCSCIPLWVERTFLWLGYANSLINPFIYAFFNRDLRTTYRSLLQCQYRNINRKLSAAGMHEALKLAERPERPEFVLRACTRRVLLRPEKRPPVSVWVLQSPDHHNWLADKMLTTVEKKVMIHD
D(2) dopamine receptor, sequence (P14416 whole entry): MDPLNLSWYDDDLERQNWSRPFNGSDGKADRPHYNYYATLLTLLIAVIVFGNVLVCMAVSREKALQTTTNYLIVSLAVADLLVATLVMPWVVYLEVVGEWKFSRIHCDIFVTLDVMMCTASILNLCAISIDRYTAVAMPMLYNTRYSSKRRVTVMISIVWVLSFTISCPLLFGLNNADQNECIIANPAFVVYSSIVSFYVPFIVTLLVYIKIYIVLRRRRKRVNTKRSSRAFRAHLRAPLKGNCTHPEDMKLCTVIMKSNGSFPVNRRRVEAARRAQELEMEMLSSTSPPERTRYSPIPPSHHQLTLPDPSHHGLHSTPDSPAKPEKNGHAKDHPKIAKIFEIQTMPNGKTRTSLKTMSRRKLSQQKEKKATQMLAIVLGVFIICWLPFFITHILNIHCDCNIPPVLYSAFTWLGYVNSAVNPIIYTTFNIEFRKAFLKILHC

| Compound | Ki [1] [nM] | Ki [2] [nM] | Ki (D(2) dopamine receptor) [nM] | also measured |
| --- | --- | --- | --- | --- |
| CC1(c2ccc(F)cc2)NC(=O)N(CC(O)CN2CCN(C(=O)c3ccccc3)CC2)C1=O (configuration not stated) | 3610 | 6220 | 10100 | – |
| CC1(c2ccc3ccccc3c2)NC(=O)N(CC(O)CN2CCN(c3ccccc3C#N)CC2)C1=O (configuration not stated) | 3 | 129 | 264 | – |
| COc1ccccc1N1CCN(CC(O)CN2C(=O)NC(C)(c3cccc4ccccc34)C2=O)CC1 (configuration not stated) | 5 | 326 | 256 | Activity (HEK293 [3]): Toxic; Drug metabolism ([4]; mouse, microsomes, 2 h): 40%; Activity (HEK293 [5]): Non-Toxic; Activity (HepG2 [6]): Non-Toxic; CLint scaled [7]: 29 mL/min/kg; Stability [8]: 40%; Activity (HepG2 [9]): Toxic; half-life ([10]; CD-1, mouse, liver microsomes): 94 min |
| CC1(c2cccc3ccccc23)NC(=O)N(CC(O)CN2CCN(C(c3ccccc3)c3ccccc3)CC2)C1=O (configuration not stated) | 224 | 413000 | 273 | – |
| CC1(C)NC(=O)N(CC(O)CN2CCN(C(c3ccccc3)c3ccccc3)CC2)C1=O (configuration not stated) | 824 | 15100 | 1150 | – |
| CC1(C)NC(=O)N(CC(O)CN2CCN(c3ccccc3C#N)CC2)C1=O (configuration not stated) | 209 | 1160 | 3430 | – |
| CC1(c2ccc(F)cc2)NC(=O)N(CC(O)CN2CCN(Cc3cccc4ccccc34)CC2)C1=O (configuration not stated) | 2170 | 5580 | 5230 | – |
| CC1(c2ccc(F)cc2)NC(=O)N(CC(O)CN2CCN(C(c3ccccc3)c3ccccc3)CC2)C1=O (configuration not stated) | – | – | – | CLint scaled [7]: 17.2 mL/min/kg; Stability [8]: 20%; t1/2 [10]: 157.5 min; Ratio Ki (Homo sapiens): 71 |
| COc1ccccc1N1CCN(CC(O)CN2C(=O)NC(C)(c3ccc4ccccc4c3)C2=O)CC1 (configuration not stated) | 3 | 128 | 153 | Activity (HEK293 [3]): Toxic; metabolised at 2 h [4]: 65 to 70%; Activity (HEK293 [5]): Non-Toxic; Activity (HepG2 [6]): Non-Toxic; CLint scaled [7]: 43.4 mL/min/kg; Stability [8]: 70%; Activity (HepG2 [9]): Toxic; t1/2 [10]: 62.5 min |
| COc1ccccc1N1CCN(CC(O)CN2C(=O)NC(C)(C)C2=O)CC1 (configuration not stated) | 125 | 489 | 2130 | – |
| CC1(c2ccc(F)cc2)NC(=O)N(CC(O)CN2CCC(Oc3ccccc3)CC2)C1=O (configuration not stated) | 165 | 5210 | 4350 | – |
| CC1(c2ccc(F)cc2)NC(=O)N(CC(O)CN2CCC(Oc3ccc(Cl)cc3)CC2)C1=O (configuration not stated) | 172 | 21500 | 4120 | – |
| COc1cccc2c1C(=O)c1c(O)c3c(c(O)c1C2=O)C[C@@](O)(C(=O)CO)C[C@@H]3O[C@H]1C[C@H](N)[C@H](O)[C@H](C)O1 [DOXORUBICIN] | – | – | – | Activity (HEK293 [11]): Toxic; Activity (HepG2 [12]): Toxic |
| CC1(c2ccc(F)cc2)NC(=O)N(CC(O)CN2CCc3ccccc3C2)C1=O (configuration not stated) | 888 | 1550 | 5850 | – |
| CC1(c2ccc(F)cc2)NC(=O)N(CC(O)CN2CCN(Cc3ccccc3)CC2)C1=O (configuration not stated) | 2080 | 378000 | 20000 | – |
| N#CC(C#N)=NNc1cccc(Cl)c1 [CARBONYL CYANIDE M-CHLOROPHENYLHYDRAZONE] | – | – | – | Activity (HEK293 [13]): Toxic; Activity (HepG2 [14]): Toxic |
| CC1(c2ccc(F)cc2)NC(=O)N(CC(O)CN2CCN(c3cccc4ccccc34)CC2)C1=O (configuration not stated) | 11 | 19 | 295 | Activity (HEK293 [3]): Toxic; metabolised at 2 h [4]: 65 to 70%; Activity (HEK293 [5]): Non-Toxic; Activity (HepG2 [6]): Non-Toxic; CLint scaled [7]: 60.3 mL/min/kg; Stability [8]: 65%; Activity (HepG2 [9]): Toxic; t1/2 [10]: 45 min |
| CC1(c2cccc3ccccc23)NC(=O)N(CC(O)CN2CCN(c3ccccc3C#N)CC2)C1=O (configuration not stated) | 19 | 1230 | 416 | – |
